Experiments:
[1] = tested on: P388; assay: Concentration of compound required for 50% inhibition of incorporation of labeled uridine by P388 cells for the synthesis of RNA (in vitro); Solubility too low; format: functional, cell-based; details: Mus musculus
[2] = tested on: Calf thymus DNA; assay: Apparent number of binding sites per base pairs in DNA; d indicates solubility too low for determination; format: nucleic-acid assay; details: Bos taurus
Procedure, shortened: (§1)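 Calf thymus DNA; apparent binding constant and apparent number of drug binding sites per base pair, taken from a Scatchard plot of binding isotherms obtained by spectral titration. Run in 0.01 M phosphate buffer, pH 7.0, at 20 °C.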

[3] = tested on: P388; assay: Concentration of compound required for 50% inhibition of incorporation of labeled thymidine by p388 cells for synthesis of DNA (in vitro); Solubility too low; format: functional, cell-based; details: Mus musculus
[4] = tested on: Calf thymus DNA; assay: Apparent binding constant against calf thymus DNA-drug complex; d indicates solubility too low for determination; format: nucleic-acid assay; details: Bos taurus; procedure, shortened: as §1
[5] = tested on: P388; assay: Concentration of compound required for 50% inhibition of synthesis of RNA in cultured P388 cells; format: functional; details: Mus musculus, read-out: ED50 (the source's name)
[6] = tested on: P388; assay: Concentration of compound required for 50% inhibition of synthesis of DNA in cultured P388 cells; format: functional; details: Mus musculus, read-out: ED50 (the source's name)
[7] = tested on: P388; assay: Concentration required for 50% inhibition of incorporation of labeled uridine by P388 cells for the synthesis of RNA (in vitro); Not determined because of lack of DNA binding; format: functional, cell-based; details: Mus musculus
[8] = tested on: P388; assay: Concentration required for 50% inhibition of incorporation of labeled thymidine by p388 cells for synthesis of DNA (in vitro); Not determined because of lack of DNA binding; format: functional, cell-based; details: Mus musculus

For CCCCCCCCC/N=c1/cc(C(=O)N[C@@H]2C(=O)N[C@H](C(C)C)C(=O)N3CCC[C@@H]3C(=O)N(C)CC(=O)N(C)[C@@H](C(C)C)C(=O)O[C@@H]2C)c2nc3c(C(=O)N[C@H]4C(=O)N[C@@H](C(C)C)C(=O)N5CCC[C@H]5C(=O)N(C)CC(=O)N(C)[C@H](C(C)C)C(=O)O[C@H]4C)c(N)c(O)c(C)c3oc-2c1C, the ED50 [1] was “Solubility too low”, the Bapp [2] was “Not measurable” and the ED50 [3] was “Solubility too low”. The K app [4] was “Not measurable”.
Cc1c2oc3c(C)c(O)c(N)c(C(=O)N[C@@H]4C(=O)N[C@H](C(C)C)C(=O)N5CCC[C@H]5C(=O)N(C)CC(=O)N(C)[C@@H](C(C)C)C(=O)O[C@@H]4C)c3nc-2c(C(=O)N[C@@H]2C(=O)N[C@H](C(C)C)C(=O)N3CCC[C@H]3C(=O)N(C)CC(=O)N(C)[C@@H](C(C)C)C(=O)O[C@@H]2C)c/c1=N/Cc1ccc(Cl)c(Cl)c1 showed an EC50 [5] of 96 nM and an EC50 [6] of 418 nM.
With CCCCCNc1c(C(=O)N[C@H]2C(=O)N[C@@H](C(C)C)C(=O)N3CCC[C@H]3C(=O)N(C)CC(=O)N(C)[C@H](C(C)C)C(=O)O[C@H]2C)c2nc3c(C(=O)N[C@@H]4C(=O)N[C@H](C(C)C)C(=O)N5CCC[C@@H]5C(=O)N(C)CC(=O)N(C)[C@@H](C(C)C)C(=O)O[C@@H]4C)ccc(C)c3oc-2c(C)c1=O the ED50 [7] was “Not measurable” and the ED50 [8] was “Not measurable”.
With Cc1c2oc3c(C)ccc(C(=O)N[C@@H]4C(=O)N[C@H](C(C)C)C(=O)N5CCC[C@@H]5C(=O)N(C)CC(=O)N(C)[C@@H](C(C)C)C(=O)O[C@@H]4C)c3nc-2c(C(=O)N[C@H]2C(=O)N[C@@H](C(C)C)C(=O)N3CCC[C@H]3C(=O)N(C)CC(=O)N(C)[C@H](C(C)C)C(=O)O[C@H]2C)c(NCCCCCCCCN)c1=O the ED50 [7] was “Not measurable” and the ED50 [8] was “Not measurable”.

Source: ChEMBL document CHEMBL1121923, “N2- and C-7 substituted actinomycin D analogues: synthesis, DNA-binding affinity, and biochemical and biological properties. Structure-activity relationship” (J Med Chem, 1981)
